In brackets after ≈: the same amount, converted by molar mass.
Columns and labels:
[1] = system: Human immunodeficiency virus 1; experiment: Inhibition of HIV1 5'-long terminal repeat promoter expression in human 293T cells by luciferase assay; assay type: functional; conditions: Human immunodeficiency virus 1, HEK-293T
How it was run: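 293-T cells co-transfected in 10-cm dishes with 5 lg CD-12-luc LTR reporter plus 0.008 lg pCMV-β-galactosidase. Replated after 2 h and cultured 4 h, then exposed to test agent or vehicle for 20 h (lignins) or 21 h (model compounds). Luciferase chemiluminescence normalized to β-galactosidase. IC50 reported; lignin data are means of three independent experiments.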

[2] = Inhibition of TNF-induced NF-kappaB activation in human […] cells by luciferase assay; assay type: cell-based
How it was run: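 293-T cells co-transfected with 5 lg NF-κB luciferase reporter plus 0.008 lg pCMV-β-galactosidase, then replated after 2 h. Cultured 19 h (lignins) or 20 h (model compounds) before 1 h pretreatment with test agent. Stimulated with 3 ng/ml TNFα for 5 h. Luciferase chemiluminescence normalized to β-galactosidase activity; IC50 reported.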

| Structure (SMILES) | IC50 [1] [µg/mL] | IC50 [2] [µg/mL] |
| --- | --- | --- |
| CCCc1cc(OC)c(O)c(-c2cc(CCC)cc(OC)c2O)c1 | > 150 | > 150 |
| COc1cc(C(=O)[C@@H](CO)Oc2ccccc2OC)ccc1O | 107 (≈ 336 µM) | 43 (≈ 135 µM) |
| COc1cc([C@H]2Oc3c(OC)cc(/C=C/CO)cc3[C@@H]2CO)ccc1O | 34 (≈ 94.9 µM) | 19 (≈ 53 µM) |
| COc1cc([C@@H](O)[C@@H](CO)c2ccc(O)c(OC)c2)ccc1O | > 150 | > 150 |
| COc1cc([C@@H](O)[C@@H](CO)Oc2ccccc2OC)ccc1O | > 150 | 126 (≈ 393 µM) |
| COc1cc([C@@H]2OC[C@@H]3[C@H]2CO[C@H]3c2ccc(O)c(OC)c2)ccc1O (single isomer, unassigned) [(+)-PINORESINOL] | > 150 | 49 (≈ 137 µM) |
